# In ChEMBL document CHEMBL3400032 (Bioorg Med Chem, 2015):
# Active and inactive are the calls of the source. No cut-off for these calls is given here.
# Assays:
# [1] = Drug metabolism in Sprague-Dawley rat liver S9 fraction assessed as compound remaining at 1 uM after 30 mins by HPLC/MS/MS analysis relative to control; assay type: ADME, subcellular; details: read-out: Stability
# Outline: (§1)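 Test compound at 1 µM final, incubated 30 min at 37 °C in serum, or in S9 mix (50 mM potassium phosphate pH 7.4, 3 mM NADPH, 1 mg protein/mL pooled male SD rat or human liver S9). Preincubated 5 min at 37 °C, compound added in acetonitrile–water (1:1), stopped with ice-cold acetonitrile, centrifuged, filtered, parent and carboxylate hydrolysate quantified by HPLC-MS/MS.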
# [2] = Drug metabolism in rat serum assessed as compound remaining at 1 uM after 30 mins by HPLC/MS/MS analysis relative to control; assay type: ADME, cell-free; details: read-out: Stability; outline: as §1
# [3] = Drug metabolism in human liver S9 fraction assessed as compound remaining at 1 uM after 30 mins by HPLC/MS/MS analysis relative to control; assay type: ADME, subcellular; details: read-out: Stability; outline: as §1
# [4] = Drug metabolism in human serum assessed as compound remaining at 1 uM after 30 mins by HPLC/MS/MS analysis relative to control; assay type: ADME, cell-free; details: read-out: Stability; outline: as §1
# [5] = Drug metabolism in Sprague-Dawley rat liver S9 fraction assessed as 2-(3-aminopiperidin-1-yl)-3-(2-chlorobenzyl)-5-methyl-4-oxo-4,5-dihydro-3H-imidazo[4,5-c]quinoline-8-carboxylic acid formation at 1 uM after 30 mins by HPLC/MS/MS analysis relative to control; assay type: ADME, subcellular; details: s9, 0.5 h; outline: as §1
# Serum [6] = assay: Drug metabolism in rat serum assessed as 2-(3-aminopiperidin-1-yl)-3-(2-chlorobenzyl)-5-methyl-4-oxo-4,5-dihydro-3H-imidazo[4,5-c]quinoline-8-carboxylic acid formation at 1 uM after 30 mins by HPLC/MS/MS analysis relative to control; assay type: ADME, cell-free; details: 0.5 h; outline: as §1
# [7] = Drug metabolism in human liver S9 fraction assessed as 2-(3-aminopiperidin-1-yl)-3-(2-chlorobenzyl)-5-methyl-4-oxo-4,5-dihydro-3H-imidazo[4,5-c]quinoline-8-carboxylic acid formation at 1 uM after 30 mins by HPLC/MS/MS analysis relative to control; assay type: ADME, subcellular; details: s9, 0.5 h; outline: as §1
# Serum [8] = assay: Drug metabolism in human serum assessed as 2-(3-aminopiperidin-1-yl)-3-(2-chlorobenzyl)-5-methyl-4-oxo-4,5-dihydro-3H-imidazo[4,5-c]quinoline-8-carboxylic acid formation at 1 uM after 30 mins by HPLC/MS/MS analysis relative to control; assay type: ADME, cell-free; details: 0.5 h; outline: as §1
# [9] = Permeability of the compound at pH 5 by PAMPA; assay type: ADME; details: read-out: permeability
# [10] = Permeability of the compound at pH 7.4 by PAMPA; assay type: ADME; details: read-out: permeability
# Rattus norvegicus [11] = assay: Cmax in rat assessed as 2-(3-aminopiperidin-1-yl)-3-(2-chlorobenzyl)-5-methyl-4-oxo-4,5-dihydro-3H-imidazo[4,5-c]quinoline-8-carboxylic acid level at 20 mg/kg, po; assay type: ADME, organism-based; parameters: dose 20 mg/kg, route oral; details: in vivo
# Rattus norvegicus [12] = assay: Tmax in rat assessed as 2-(3-aminopiperidin-1-yl)-3-(2-chlorobenzyl)-5-methyl-4-oxo-4,5-dihydro-3H-imidazo[4,5-c]quinoline-8-carboxylic acid level at 20 mg/kg, po; assay type: ADME, organism-based; parameters: dose 20 mg/kg, route oral; details: in vivo
# Rattus norvegicus [13] = assay: AUC in rat assessed as 2-(3-aminopiperidin-1-yl)-3-(2-chlorobenzyl)-5-methyl-4-oxo-4,5-dihydro-3H-imidazo[4,5-c]quinoline-8-carboxylic acid level at 20 mg/kg, po; assay type: ADME, organism-based, Plasma; parameters: dose 20 mg/kg, route oral; details: in vivo
# Rattus norvegicus [14] = assay: Oral bioavailability in rat assessed as 2-(3-aminopiperidin-1-yl)-3-(2-chlorobenzyl)-5-methyl-4-oxo-4,5-dihydro-3H-imidazo[4,5-c]quinoline-8-carboxylic acid level at 20 mg/kg; assay type: ADME, organism-based; details: in vivo
# [15] = Solubility of the compound at pH 7.4; assay type: physicochemical; details: buffer
# [16] = Solubility of the compound at pH 5.5; assay type: physicochemical; details: buffer
# [17] = Solubility of the compound at pH 2.5; assay type: physicochemical; details: buffer
# Plasma = assay: Plasma concentration in rat at 20 mg/kg, po; assay type: ADME, organism-based; parameters: dose 20 mg/kg, route oral; details: in vivo
# Outline: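 Rats dosed orally with prodrug; plasma levels of prodrug and carboxylate active metabolite measured over time, limit of quantification 1.0 ng/mL.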
# Rattus norvegicus [18] = assay: In vivo inhibition of DPP4 in Sprague-Dawley rat at 3 mg/kg, po after 1 hr; assay type: functional
# Outline: (§2)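 Male SD rats, 11 weeks, fasted 24 h before predose sampling and throughout; single oral gavage 3 mg/kg. Blood taken −0.5, 1, 2, 4, 6, 10, 24 h. Plasma DPP-4 activity: Gly-Pro-MCA substrate, HEPES/NaCl/MgCl2 buffer pH 7.8, stopped with 5% acetic acid after 20 min, AMC fluorescence 360/460 nm against AMC standard curve; duplicates, background-subtracted, mU/mL plasma.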
# Rattus norvegicus [19] = assay: In vivo inhibition of DPP4 in Sprague-Dawley rat at 3 mg/kg, po after 10 hrs; assay type: functional; outline: as §2
# Rattus norvegicus [20] = assay: Reduction of blood glucose level in po dosed Zucker fatty rat model by OGTT analysis; assay type: functional, organism-based
# Rattus norvegicus [21] = assay: Reduction of blood glucose level in Zucker fatty rat model at 1 mg/kg, po by OGTT analysis; assay type: functional, organism-based; parameters: dose 1 mg/kg
# Rattus norvegicus [22] = assay: AUC in rat assessed as 2-(3-aminopiperidin-1-yl)-3-(2-chloro-5-fluorobenzyl)-5-methyl-4-oxo-4,5-dihydro-3H-imidazo[4,5-c]quinoline-7-carboxylic acid level at 10 mg/kg, po; assay type: ADME, organism-based, Plasma; parameters: dose 10 mg/kg, route oral; details: in vivo
# Rattus norvegicus [23] = assay: Oral bioavailability in rat assessed as 2-(3-aminopiperidin-1-yl)-3-(2-chloro-5-fluorobenzyl)-5-methyl-4-oxo-4,5-dihydro-3H-imidazo[4,5-c]quinoline-7-carboxylic acid level at 10 mg/kg; assay type: ADME, organism-based; details: in vivo
"remaining at 0.5 h, 1 µM [1] [%]","remaining at 0.5 h, 1 µM [2] [%]","remaining at 0.5 h, 1 µM [3] [%]","remaining at 0.5 h, 1 µM [4] [%]",Papp [9] [×10⁻⁶ cm/s],Papp [10] [×10⁻⁶ cm/s],solubility [15] [µg/mL],solubility [16] [µg/mL],solubility [17] [µg/mL],SMILES,further results
< 0.5,< 0.5,7.8,< 0.5,10.3,12.1,< 1,3,210,Cc1oc(=O)oc1COC(=O)c1ccc2c(c1)c1nc(N3CCC[C@@H](N)C3)n(Cc3ccccc3Cl)c1c(=O)n2C.Cl,Drug metabolism [5]: metabolite_detected; Drug metabolism (Serum [6]): metabolite_detected; Drug metabolism [7]: metabolite_detected; Drug metabolism (Serum [8]): metabolite_detected; Cmax (Rattus norvegicus [11]): 94.1 ng/mL; Tmax (Rattus norvegicus [12]): 2 h; AUC (Rattus norvegicus [13]): 728 ng·h/mL; F (Rattus norvegicus [14]): 35%; Cp (Plasma): < 1 ng/mL; inhibition in vivo at 3 mg/kg (Rattus norvegicus [18]): 87%; inhibition in vivo at 3 mg/kg (Rattus norvegicus [19]): 64%; Activity (Rattus norvegicus [20]): Dose-dependent effect; Activity (Rattus norvegicus [21]): Active
3.6,< 0.5,13,< 0.5,15.8,15.9,< 1,1,47,Cc1oc(=O)oc1COC(=O)c1ccc2c3nc(N4CCC[C@@H](N)C4)n(Cc4cc(F)ccc4Cl)c3c(=O)n(C)c2c1.Cl,AUC (Rattus norvegicus [22]): 43.9 ng·h/mL; F (Rattus norvegicus [23]): 4.8%
